Experimental data published in ChEMBL document CHEMBL4376862, “Synthesis and evaluation of novel chlorophyll a derivatives as potent photosensitizers for photodynamic therapy” (Eur J Med Chem, 2020).
Active and inactive are the calls of the source. No cut-off for these calls is given here.

What was measured:
[1] = Drug uptake in BALB/c nude mouse xenografted with A549 cells assessed as drug level in lung at 0.3 mg/kg, iv measured at 12 hrs by fluorescence assay; type: ADME, organism-based; conditions: in vivo
Summary of the method: (§1)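 A549 tumor-bearing mice dosed via tail vein (1 mg/kg in methods; 0.3 mg/kg in text) at tumors ~150–170 mm3, n = 3; whole-body imaging 0–24 h; at 6 and 12 h mice killed, heart, liver, spleen, lung, kidney, brain, tumor imaged ex vivo, excitation 420 nm, emission 650 nm.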

A549 [2] = assay: (§2) Photodynamic antitumor activity against human A549 cells xenografted in BALB/c nude mouse assessed as vascular rupture at 0.3 mg/kg, iv incubated for 24 hrs followed by laser light irradiation at 120 J/cm2 measured 24 hrs post light irradiation by H and E staining based histopathological analysis; type: functional, organism-based
Summary of the method: (§3)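 Tumors from PDT-treated A549 xenograft mice (0.3 mg/kg i.v., 650 nm laser 120 J/cm2 at 24 h) excised, fixed in 4% formaldehyde in PBS, paraffin-embedded, sectioned, H&E stained.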

Mus musculus [3] = assay: Phototoxicity in ICR mouse assessed as change in skin of the backs 0.45 mg/kg, iv in presence of 10 mW/cm2 light irradiation for 10 mins upto 7 days measured after 1 day of light irradiation by H and E staining based microscopic analysis; type: organism-based; conditions: in vivo
[4] = Dark toxicity in human A549 cells assessed as reduction in cell viability incubated under dark for 24 hrs measured after 48 hrs by MTT assay; type: cell-based; conditions: read-out: TC50
Summary of the method: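 A549 cells seeded at 5×10^4 cells/100 µL per well for 24 h, treated in the dark with […] (so in the source) for 24 h; MTT added 4 h, absorbance 570 nm, 48 h later; viability as OD treated/OD control; triplicate, mean ± SD.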

[5] = Induction of ROS generation in DMF solution assessed as ROS quantum yield at 2 uM followed by irradiation measured every 10 secs by spectrophotometric analysis; type: functional
Cavia porcellus [6] = assay: Phototoxicity in guinea pig assessed as change in right ear weight 4.5 mg/kg, iv followed by 10 mW/cm2 light irradiation for 10 mins measured after 1 day of light irradiation (reference value: 40.4 +/- 2.4 mg); type: organism-based; conditions: in vivo
A549 [7] = assay: Induction of apoptosis in human A549 cells assessed as early apoptotic cell in presence of 1J/cm2 light irradiation measured after 4 hrs by annexin V-FITC and propidium iodide staining based flow cytometric analysis (reference value: 0.07%); type: functional
Summary of the method: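 After PDT at 1 J/cm2, A549 cells collected 4 h later, stained with annexin V-FITC and propidium iodide per kit instructions; flow cytometry with at least 10,000 events per sample.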

A549 [8] = assay: Induction of ROS generation in human A549 cells assessed as increase in green fluorescence irradiated with 650 nanometer laser light preincubated for 4 hrs followed by DCFH-DA addition for 20 mins by fluorescent microscopic method relative to untreated control; type: functional, cell-based
Summary of the method: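 A549 cells given photosensitizer for 4 h, irradiated with 650 nm laser at 2 J/cm2, then DCFH-DA for 20 min; green emission at 525 nm (488 nm excitation) viewed by fluorescence microscopy; controls without light and laser without drug.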

Cavia porcellus [9] = assay: Phototoxicity in guinea pig assessed as change in left ear weight 4.5 mg/kg, iv followed by 10 mW/cm2 light irradiation for 10 mins measured after 1 day of light irradiation (reference value: 39.2 +/- 1.8 mg); type: organism-based; conditions: in vivo
A549 [10] = assay: Photodynamic antitumor activity against human A549 cells xenografted in BALB/c nude mouse assessed as survival time at 0.3 mg/kg, iv incubated for 24 hrs followed by laser light irradiation at 120 J/cm2 measured up to 70 days; type: functional, organism-based
Summary of the method: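 Nude mice bearing A549 xenografts, 0.3 mg/kg drug i.v. then 650 nm laser 120 J/cm2 at 180 mW/cm2 after 24 h; survival shown as Kaplan-Meier with log-rank test, n = 5.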

A549 [11] = assay: Phototoxicity in human A549 cells assessed as reduction in cell viability in presence of irradiation with laser light at 1 J/cm2 by fluorescence microscopic method relative to control; type: functional
Summary of the method: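 A549 cells were grown in F-12K with 10% FBS at 37 °C in 5% CO2. Cells were treated with photosensitizer and exposed to 650 nm laser at 0 or 1 J/cm2, with a laser-alone group. Viable cells were then stained with calcein (green) and nuclei with DAPI (blue), and imaged by fluorescence microscopy.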

[12] = Drug uptake in BALB/c nude mouse xenografted with A549 cells assessed as drug level in spleen at 0.3 mg/kg, iv measured at 12 hrs by fluorescence assay; type: ADME, organism-based; conditions: in vivo; summary of the method: as §1
Mus musculus [13] = assay: Phototoxicity in ICR mouse assessed as ear weight at 0.45 mg/kg, iv followed by 10 mW/cm2 light irradiation for 10 mins at 3 days after drug challenge measured after 1 day of light irradiation (reference value: 12.8 +/- 1.5 mg); type: organism-based; conditions: in vivo
A549 [14] = assay: Induction of apoptosis in human A549 cells assessed as caspase-3 activity using Ac-DEVD-pNA as substrate in presence of laser light irradiation measured upto 12 hrs; type: functional, cell-based
A549 [15] = assay: as §2, with “necrosis leukocyte infiltration” for “vascular rupture”; type: functional, organism-based; summary of the method: as §3
A549 [16] = assay: Photodynamic antitumor activity against human A549 cells xenografted in BALB/c nude mouse assessed as increase in tumor tissue damage at 0.3 mg/kg, iv incubated for 24 hrs followed by laser light irradiation at 120 J/cm2 measured up to 14 days; type: functional, organism-based
Summary of the method: (§4)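 Male BALB/c nude mice (5–6 weeks, 14–16 g) given 2×10^6 A549 cells s.c. in 0.2 mL PBS; at 6–7 mm tumors randomized into ten groups; drug via tail vein, 650 nm diode laser 120 J/cm2 at 180 mW/cm2 24 h later; caliper volume a×b²/2, followed 14 days.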

[17] = Drug uptake in BALB/c nude mouse xenografted with A549 cells assessed as drug level in heart at 0.3 mg/kg, iv measured at 12 hrs by fluorescence assay; type: ADME, organism-based; conditions: in vivo; summary of the method: as §1
[18] = Drug uptake in BALB/c nude mouse xenografted with A549 cells assessed as drug level in tumor tissue at 0.3 mg/kg, iv measured at 12 hrs by fluorescence assay; type: ADME, organism-based, Neoplasm; conditions: in vivo; summary of the method: as §1
[19] = Drug uptake in BALB/c nude mouse xenografted with A549 cells assessed as drug level in liver at 0.3 mg/kg, iv measured upto 12 hrs by fluorescence assay; type: ADME, organism-based; conditions: in vivo; summary of the method: as §1
[20] = Drug uptake in BALB/c nude mouse xenografted with A549 cells assessed as drug level in tumor tissue at 0.3 mg/kg, iv measured upto 24 hrs by fluorescence assay; type: ADME, organism-based, Neoplasm; conditions: in vivo; summary of the method: as §1
A549 [21] = assay: Photodynamic antitumor activity against human A549 cells xenografted in BALB/c nude mouse assessed as decrease in tumor weight at 0.3 mg/kg, iv followed by laser light irradiation at 120 J/cm2 measured after 14 days; type: functional; summary of the method: as §4
Mus musculus [22] = assay: Phototoxicity in ICR mouse assessed as ear weight at 0.45 mg/kg, iv followed by 10 mW/cm2 light irradiation for 10 mins at 1 day after drug challenge measured after 1 day of light irradiation (reference value: 12.6 +/- 1.2 mg); type: organism-based; conditions: in vivo

Compound | Drug uptake [1] | Activity (A549 [2]) | Activity (Mus musculus [3]) | CC50 at 24 h [4] | Ratio [5] | Activity (Cavia porcellus [6]) | Activity (A549 [7]) | Activity (A549 [8]) | Activity (Cavia porcellus [9]) | Activity (A549 [10]) | Activity (A549 [11]) | Drug uptake [12] | Activity (Mus musculus [13]) | Activity (A549 [14]) | Activity (A549 [15]) | Activity (A549 [16]) | Drug uptake [17] | Drug uptake [18] | Drug uptake [19] | Drug uptake [20] | further results
CCCCOC(C)c1c(C)c2cc3nc(c4c5[nH]c(cc6nc(cc1[nH]2)C(C)=C6CC)c(C)c5C(=O)C4)[C@@H](CCC(=O)NCC(=O)CCC(=O)O)[C@@H]3C (some centres undefined) | Not Active | Active | Non-Toxic | 2.01 µM | 1.56 | 43.6 mg | 2.07% | Active | 42.3 mg | Active | 30.69% | Not Active | 13.1 mg | Active | Active | Active | Not Active | Active | Active | Active | Activity (A549 [21]): 0.0138 g; Activity (Mus musculus [22]): 12.9 mg
CCC1=C(C)c2cc3[nH]c(cc4nc(c5c6[nH]c(cc1n2)c(C)c6C(=O)C5)[C@@H](CCC(=O)NCC(=O)CCC(=O)O)[C@@H]4C)c(C)c3C(C)OCCO (some centres undefined) | Not Active | Active | Non-Toxic | 8.88 µM | 1.35 | 41.9 mg | 28.92% | Active | 41.6 mg | Active | 34.15% | Not Active | 13.2 mg | Active | Active | Active | Not Active | Active | Active | Active | Activity (A549 [21]): 0.0296 g; Activity (Mus musculus [22]): 13.3 mg
